Assay outcomes deposited in PubChem BioAssay by The Scripps Research Institute Molecular Screening Center.
V1aR counter: V1a receptor agonism, counter-screen for OXTR agonists. P37288. 0.25% of 320,000 active. activation, % at 3 µM. CHO-V1R cells, Fluo-8 calcium fluorescence, agonist mode; 0% DMSO, 100% 3 nM vasopressin;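 active = activation above the mean activation of all tested compounds plus 3 SD, per screening run, cut at about 20% in these data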;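 also: signal is peak over basal fluorescence ratio across a 100 second FLIPR read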
OX1R antag-1: human HCRTR1 antagonism | CHO/OX1R cells, Fluo-8 calcium fluorescence, orexin A | inhibition, % at 5 µM | 0.43% of 330,000 active | AID 434989;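 active = inhibition above its plate's threshold, mean inhibition of all tested compounds on the plate plus 3 SD, cut at about 37% in these data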;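 also: 0% = orexin A challenge wells and 100% = SB-334867-A antagonist wells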
Target sequence (O43613 whole entry, looked up): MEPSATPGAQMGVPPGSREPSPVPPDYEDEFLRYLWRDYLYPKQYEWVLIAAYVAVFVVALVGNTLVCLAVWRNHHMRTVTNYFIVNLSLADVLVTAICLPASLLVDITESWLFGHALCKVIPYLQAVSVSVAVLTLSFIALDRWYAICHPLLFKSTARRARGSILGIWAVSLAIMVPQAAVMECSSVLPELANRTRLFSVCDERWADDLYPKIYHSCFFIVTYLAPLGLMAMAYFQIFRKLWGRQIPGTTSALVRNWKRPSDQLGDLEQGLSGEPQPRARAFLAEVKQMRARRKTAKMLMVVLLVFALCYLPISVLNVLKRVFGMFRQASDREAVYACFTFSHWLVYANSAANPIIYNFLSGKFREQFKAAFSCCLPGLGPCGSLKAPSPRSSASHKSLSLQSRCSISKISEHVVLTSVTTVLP
CHO parental Ca: signal in parental CHO cells, OX1R antagonist counter-screen | parental CHO-K1, ATP-induced calcium, Fluo-8 fluorescence | inhibition, % at 5.6 µM | 0.63% of 330,000 active | AID 463079;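 active = inhibition above that plate's mean sample inhibition plus 3 SD, cut at about 26% in these data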;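 also: 0% = ATP-challenged DMSO wells and 100% = DMSO wells without ATP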
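Assay system: untransfected parental CHO cell line. Also added: ATP agonist challenge. Dosing: one dose, 5.6 µM nominal. Measured by: Fluo-8 fluorescence. Read-out: % inhibition. Benchmarks: ATP wells versus no-ATP DMSO wells. Repeats: no replicates.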
OXTR agonist: human OXTR agonism; P30559; CHO-OTR cells, Fluo-8 calcium fluorescence; normalized: DMSO 0%, oxytocin 100%; activation, % at 3 µM; 0.32% of 320,000 active; AID 2435;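 active = activation above the mean of all tested compounds plus 3 SD, cutoff set per screening run, cut at about 20% in these data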;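 also: peak over basal fluorescence ratio from a 100 s FLIPR kinetic read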
OXTR potentiator: potentiates the human oxytocin receptor response; 0.061% of 320,000 active; activation, % at 3 µM; CHO-OTR cells, Fluo-8 calcium fluorescence, potentiator mode; 0% = oxytocin EC15, 100% = EC100;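 active = activation above that plate's cutoff, the mean activation of tested compounds plus 3 SD, cut at about 6.6% in these data, passing the limit was not always enough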;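 also: 100% uses oxytocin at 75 nM as the full agonist control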
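Material: human OTR in CHO cells. Compound: 3.0 µM, one dose. Timing: compound 6 min at room temperature before oxytocin, 100 s read. Evaluation: % activation of max/min ratio relative to oxytocin controls. Replication: single well per compound, singlicate. Signal: Fluo-8 calcium dye fluorescence.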
OX1R antag-2: antagonists of human orexin 1 receptor (OX1R). OX1R-expressing cells, FRET antagonist read-out. 1.8% of 330,000 active. inhibition, % at 6.6 µM; in the data active = inhibition mostly above about 38%, no sharp cut-off; inactive = mostly below about 40%;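 also: 0% = agonist challenge alone and 100% = reference antagonist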
* marks the source's active call; other numbers are inactive results; nt = not tested or not shown. Shown are actives, neighbours in structure and some others; about 2.6% of the full set was active somewhere.

SMILES	V1aR counter	OX1R antag-1	CHO parental Ca	OXTR agonist	OXTR potentiator	OX1R antag-2
C#CCOc1ccc(/C=C2/C(=O)ON=C2C)cc1Br	0.0	3.1	-1.4	1.5	-13.7	-6.1
CC1CCN(S(=O)(=O)c2ccc(NC(=O)[C@@H]3CCCN3C(=O)c3cccs3)cc2)CC1	1.3	-12.2	-22.8	-0.1	4.1	-0.8
CC(=O)Nc1cccc(NC(=O)c2cccc3cccnc23)c1	3.9	14.3	-15.4	1.2	-5.5	70.8*
COC(=O)/C(=C(/F)Sc1cc(C)c(O)c(C)c1)C(F)(F)F	1.1	13.2	33.0*	0.1	-2.5	17.6
Cc1ccc(-c2nc3ccccc3o2)cc1NC(=O)Cc1cccs1	0.4	1.6	1.8	-0.3	-21.2	-0.3
O=C(Nc1ccc2ccccc2n1)c1ccccc1Cl	1.4	-19.4	-11.0	-1.1	-13.1	21.9
CC(C)(C)NC(=O)COC(=O)CNC(=O)c1cc(Cl)cc([N+](=O)[O-])c1	1.2	-5.7	-4.7	0.2	3.3	44.1
CC(C)(C)N(Cc1ccccc1)C(=O)COC(=O)CSc1ccc([N+](=O)[O-])cc1	2.4	-23.8	-18.5	-0.4	-11.9	23.1
CCOC(=O)Cn1cc(C=O)c2ccccc21	0.3	-6.6	-7.0	0.4	-3.1	6.7
CC(=O)N(C)c1ccc(OCC(O)Cn2c3ccc(Cl)cc3c3cc(Cl)ccc32)cc1 (centres undefined)	2.8	31.1	67.4*	7.1	-14.5	16.8
Cc1cc(NC(=O)CSc2nc(C(C)(C)C)nc3ccccc23)no1	-1.1	-24.2	-20.4	-2.4	-0.4	23.6
Cc1ccc([C@H]2C(C(=O)O)=CC[C@@H](c3ccc(C)cc3)N2S(=O)(=O)c2ccc(C)cc2)cc1	0.3	-0.9	-33.5	-0.3	-8.4	40.5*
Cn1c(SCC(=O)NCc2ccc3c(c2)OCO3)nnc1-c1cccs1	-0.5	-11.9	-12.0	-1.4	-4.2	13.7
Cc1ccc(NC(=O)C2CCN(S(=O)(=O)c3ccc4c(c3)NC(=O)C(C)S4)CC2)cc1C (centres undefined)	6.4	9.6	51.4*	1.7	-7.1	12.1
COc1ccc2[nH]c3c(c2c1)CCN1C(=O)C(CC(=O)NCc2cccc(C(F)(F)F)c2)C[C@H](C(=O)N2CCCCC2)[C@@]31CCc1ccccc1 (some centres undefined)	nt	-27.2	-31.8	nt	nt	9.9
COC(=O)C(Cc1c[nH]c2ccccc12)NC(=O)c1cccs1 (centres undefined)	3.9	-15.8	-3.6	5.1	-6.0	6.8
Cc1ccc(OCC(=O)N2N=C(c3cccnc3)CC2(O)C(F)(F)F)cc1C (centres undefined)	4.4	-11.9	-6.9	5.8	-5.3	19.8
O=C(CCc1ccc(S(=O)(=O)N2CCOCC2)cc1)OCC(=O)c1ccccc1F	2.6	-8.2	-26.4	2.9	-9.0	4.5
O=C(COc1ccc2ccccc2c1Br)Nc1ccncc1	11.8	12.6	41.1*	9.2	-16.0	25.7
Cc1ccc2nc(SCC(=O)c3c[nH]c4ccccc34)[nH]c2c1	4.0	-9.3	-24.6	4.4	-5.2	24.2
Cc1ccc(S(=O)(=O)N2CCOCC2)cc1NC(=O)CN1C(=O)NC(C)(c2ccc(Cl)cc2Cl)C1=O (centres undefined)	1.3	-20.4	-16.9	0.7	-1.1	5.5
COc1ccc(S(=O)(=O)N2CCCC2CNC(=O)c2cccc(OC)c2)cc1 (centres undefined)	-0.3	-2.1	-13.8	0.7	-13.0	42.9*
COc1cc(OC)cc(C(=O)NCCN2C(=O)S/C(=C\c3cccs3)C2=O)c1	7.9	-6.9	7.3	7.7	-24.9	35.1*
CC(C)(C)c1ccc(-n2ncc3c2CCCC3NC(=O)C2(C(N)=O)CC2)cc1 (centres undefined)	11.1	22.5	42.9*	14.5	-10.3	7.4
CCC1CCCCN1C(=O)COC(=O)c1cc(=O)[nH]c2ccccc12 (centres undefined)	-0.6	0.6	-18.9	-0.3	-8.9	24.9*
SMILES	V1aR counter	OX1R antag-1	CHO parental Ca	OXTR agonist	OXTR potentiator	OX1R antag-2
O=[N+]([O-])c1cc(Br)c(O)c(/C=N/Nc2nnnn2-c2cccc3ccccc23)c1	2.0	-10.1	-18.3	1.7	-6.4	44.9*
Cc1ccc([C@H]2C(C(=O)O)=CC[C@@H](c3ccc(Cl)cc3)N2S(=O)(=O)c2ccc(C)cc2)cc1	1.1	36.7	-6.2	0.2	-8.5	39.5*
Cc1c(NC(=O)C(C)OC(=O)c2sc3ccccc3c2Cl)c(=O)n(-c2ccccc2)n1C (centres undefined)	-1.0	-21.5	-21.1	-1.4	5.2	6.6
Cc1cccc(NC(=O)c2cccc(S(=O)(=O)NCc3ccccc3)c2)n1	2.4	-8.2	-7.2	0.6	-3.3	21.4
O=C(Nc1ccccc1C(=O)OCC(=O)N1CCc2ccccc2C1)c1ccco1	-0.1	26.6	-24.6	-1.3	-4.4	80.2*
CCN(CC)CCN(C)C(=O)CCc1nnc(-c2ccc(C)s2)o1	0.7	-7.3	-7.2	-0.9	-2.7	15.8
O=C(CNC(=O)c1cccc([N+](=O)[O-])c1)NC1CCCc2ccccc21 (centres undefined)	2.0	-10.4	-14.0	0.5	-0.2	13.6
CC(C)(C)OC(=O)NCCCCCNC(=O)c1nc[nH]c1C(=O)N1CCN(C(=O)OC(C)(C)C)CC1	0.6	-9.5	-17.3	0.9	-1.6	5.6
O=C(CSc1nnnn1-c1ccccc1)Nc1ccc(Cl)cn1	0.7	-0.2	43.9*	0.7	-26.3	11.1
Cc1cc(C)cc(NC(=O)CCn2c(=O)c3cccn3c3ccccc32)c1	0.6	12.8	-11.9	-1.6	-10.0	41.3*
CC1(C)CC[C@]2(C(=O)O)[C@H](O)C[C@]3(C)C(=CCC4[C@@]5(C)C[C@H](O)[C@H](O)[C@@](C)(CO)C5CC[C@]43C)[C@@H]2C1 (some centres undefined)	0.8	24.5	73.6*	1.0	-0.1	7.4
C=CCN(C(=O)c1csnn1)C(C(=O)NC1CCCC1)c1ccc(Cl)cc1 (centres undefined)	-1.3	-17.5	-14.8	-1.0	-4.1	69.5*
FC(F)Oc1ccc(NC(=S)NCc2ccccc2)cc1Cl	8.5	9.2	34.0*	9.9	-11.9	13.9
CC(C)CC(NC(=O)c1ccc(Cl)cc1)C(=O)OCC(=O)c1ccc2c(c1)NC(=O)CO2 (centres undefined)	1.4	64.7*	63.0*	-1.7	-13.3	42.0
CCCNC(=O)c1onc(CS(=O)(=O)c2cc(C)cc(C)c2)c1C(=O)NCCC	-0.9	-29.3	-16.2	-2.4	5.5	7.0
Cc1onc(-c2c(Cl)cccc2Cl)c1C(=O)N1CCCc2ccccc21	-1.0	33.4	-23.2	-2.3	0.4	54.6*
Cc1cccn2c(=O)c3cc(C(=O)NCc4ccco4)c(=N)n(C4CCCC4)c3nc12	-0.3	-12.4	-17.7	7.1	-3.8	19.3
Cn1cnc2ccc([N+](=O)[O-])cc2c1=O	0.6	-12.6	-7.0	0.7	-0.2	75.1*
CCCCn1nc(C(=O)N(C)C2CCCCC2)c2ccccc2c1=O	-0.9	-43.8	-10.7	-2.3	-4.8	-1.1
